# Laboratory results: ChEMBL document CHEMBL3400028, “Evaluation of Aconitum diterpenoid alkaloids as antiproliferative agents” (2015)
# Experiments:
# Format in all cases: functional
# [1] = test system: A549; experiment: Antiproliferative activity against human A549 cells by sulforhodamine B assay
# In short: (§1)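 Cells in RPMI 1640 (25 mM HEPES, 2 mM L-glutamine, 10% heat-inactivated FBS, antibiotics) at 37 °C, 5% CO2. Seeded at 3–5 × 10³/well with graded concentrations, paclitaxel as assay control, for 72 h. TCA-fixed, stained with 0.04% SRB, dye dissolved in 10 mM Tris, A515 read. GI50 is the concentration halving absorbance versus untreated cells; three or more experiments.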
# [2] = test system: DU-145; experiment: Antiproliferative activity against human DU145 cells by sulforhodamine B assay; in short: as §1
# [3] = test system: KB; experiment: Antiproliferative activity against human KB cells by sulforhodamine B assay; in short: as §1
# [4] = Antiproliferative activity against multidrug-resistant P-gp expressing human KBVIN cells by sulforhodamine B assay
# In short: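 Vincristine-resistant KB subline kept in 100 nM vincristine, then grown 7–10 days without it before testing. RPMI 1640 with 10% FBS, 37 °C, 5% CO2. 3–5 × 10³ cells/well exposed 72 h to a concentration series, paclitaxel as assay control. SRB staining after TCA fixation, A515 read. GI50 is the 50% absorbance reduction versus untreated cells; three or more experiments.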
# [5] = Selectivity ratio of GI50 for human KB cells to GI50 for multidrug-resistant P-gp expressing human KBVIN cells
# In short: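 Ratio of GI50 in parental KB to GI50 in P-gp-overexpressing KB-VIN. […] KB-VIN cells were grown 7–10 days without vincristine before the assay.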
GI50 [1],GI50 [2],GI50 [3],Structure (SMILES),GI50 [4],RatioGI50 [5]
> 20 µM,> 20 µM,> 20 µM,C=C1[C@H]2C[C@@H]3C4N5C[C@]6(C)CCC[C@@]47[C@@H]6[C@@H]5C[C@]3([C@@H]1OC(=O)c1ccccc1)[C@H]7[C@H]2O,> 20 µM,>20
8.4 µM,9.3 µM,6 µM,C=C1[C@H]2C[C@@H]3C4N5C[C@]6(C)CCC[C@@]47[C@@H]6[C@@H]5C[C@]3([C@@H]1OC(=O)c1ccccc1)[C@H]7[C@H]2OC(=O)c1ccccc1,7.5 µM,0.8
> 20 µM,> 20 µM,> 20 µM,C=C1[C@H]2C[C@@H]3C4N5C[C@]6(C)CCC[C@@]47[C@@H]6[C@@H]5C[C@]3([C@@H]1O)[C@H]7[C@H]2OC(=O)c1ccc(OC)cc1,> 20 µM,>20
6.7 µM,7.1 µM,5.3 µM,C=C1[C@H]2C[C@@H]3C4N5C[C@]6(C)CCC[C@@]47[C@@H]6[C@@H]5C[C@]3([C@@H]1OC(=O)c1ccc(OC)cc1)[C@H]7[C@H]2OC(=O)c1ccc(OC)cc1,5.2 µM,1
10 µM,10 µM,10 µM,C=C1[C@H]2C[C@@H]3C4N5C[C@]6(C)CCC[C@@]47[C@@H]6[C@@H]5C[C@]3([C@@H]1O)[C@H]7[C@H]2OC(=O)c1ccc([N+](=O)[O-])cc1,10 µM,10
> 20 µM,> 20 µM,> 20 µM,C=C1[C@H]2C[C@@H]3C4N5C[C@]6(C)CCC[C@@]47[C@@H]6[C@@H]5C[C@]3([C@@H]1OC(=O)c1ccc([N+](=O)[O-])cc1)[C@H]7[C@H]2O,> 20 µM,>20
6.9 µM,1 µM,5.3 µM,C=C1[C@H]2C[C@@H]3C4N5C[C@]6(C)CCC[C@@]47[C@@H]6[C@@H]5C[C@]3([C@@H]1OC(=O)c1ccc([N+](=O)[O-])cc1)[C@H]7[C@H]2OC(=O)c1ccc([N+](=O)[O-])cc1,5.5 µM,0.96
> 20 µM,> 20 µM,> 20 µM,C=C1[C@H]2C[C@@H]3C4N5C[C@]6(C)CCC[C@@]47[C@@H]6[C@@H]5C[C@]3([C@@H]1O)[C@H]7[C@H]2OC(=O)c1ccccc1C(F)(F)F,> 20 µM,>20
> 20 µM,> 20 µM,> 20 µM,C=C1[C@H]2C[C@@H]3C4N5C[C@]6(C)CCC[C@@]47[C@@H]6[C@@H]5C[C@]3([C@@H]1O)[C@H]7[C@H]2OC(=O)c1cccc(C(F)(F)F)c1,> 20 µM,>20
10 µM,10 µM,10 µM,C=C1[C@H]2C[C@@H]3C4N5C[C@]6(C)CCC[C@@]47[C@@H]6[C@@H]5C[C@]3([C@@H]1O)[C@H]7[C@H]2OC(=O)c1ccc(C(F)(F)F)cc1,10 µM,10
10 µM,10 µM,10 µM,C=C1[C@H]2C[C@@H]3C4N5C[C@]6(C)CCC[C@@]47[C@@H]6[C@@H]5C[C@]3([C@@H]1O)[C@H]7[C@H]2OC(=O)c1ccc(OC(F)(F)F)cc1,10 µM,10
> 20 µM,> 20 µM,> 20 µM,C=C1[C@H]2C[C@@H]3C4N5C[C@]6(C)CCC[C@@]47[C@@H]6[C@@H]5C[C@]3([C@@H]1O)[C@H]7[C@H]2OC(=O)c1cccnc1,> 20 µM,>20
> 20 µM,> 20 µM,> 20 µM,C=C1[C@H]2C[C@@H]3C4N5C[C@]6(C)CCC[C@@]47[C@@H]6[C@@H]5C[C@]3([C@@H]1O)[C@H]7[C@H]2OC(=O)c1ccc(F)cc1,> 20 µM,>20
> 20 µM,> 20 µM,> 20 µM,C=C1[C@H]2C[C@@H]3C4N5C[C@]6(C)CCC[C@@]47[C@@H]6[C@@H]5C[C@]3([C@@H]1OC(=O)c1ccc(F)cc1)[C@H]7[C@H]2O,> 20 µM,>20
8.1 µM,6.8 µM,5.2 µM,C=C1[C@H]2C[C@@H]3C4N5C[C@]6(C)CCC[C@@]47[C@@H]6[C@@H]5C[C@]3([C@@H]1OC(=O)c1ccc(F)cc1)[C@H]7[C@H]2OC(=O)c1ccc(F)cc1,7.1 µM,0.73
5.5 µM,6.2 µM,4.1 µM,C=C1[C@H]2C[C@@H]3C4N5C[C@]6(C)CCC[C@@]47[C@@H]6[C@@H]5C[C@]3([C@@H]1OC(=O)/C=C/c1cccc(C(F)(F)F)c1)[C@H]7[C@H]2OC(=O)/C=C/c1cccc(C(F)(F)F)c1,3.1 µM,1.3
> 20 µM,> 20 µM,> 20 µM,C=C1[C@H]2C[C@@H]3C4N5C[C@]6(C)CCC[C@@]47[C@@H]6[C@@]5(O)C[C@]3([C@@H]1OC(=O)c1cccnc1)[C@H]7[C@H]2O,> 20 µM,>20
> 20 µM,> 20 µM,> 20 µM,C=C1[C@H]2C[C@@H]3C4N5C[C@]6(C)CCC[C@@]47[C@@H]6[C@@]5(O)C[C@]3([C@@H]1OC(=O)c1cccnc1)[C@H]7[C@H]2OC(=O)c1cccnc1,> 20 µM,>20
> 20 µM,> 20 µM,> 20 µM,C=C1[C@H]2C[C@@H]3C4N5C[C@]6(C)CCC[C@@]47[C@@H]6[C@@]5(O)C[C@]3([C@@H]1OC(=O)CC)[C@H]7[C@H]2O,> 20 µM,>20
> 20 µM,> 20 µM,> 20 µM,C=C1[C@H]2C[C@@H]3C4N5C[C@]6(C)CCC[C@@]47[C@@H]6[C@@]5(O)C[C@]3([C@@H]1OC(=O)CC)[C@H]7[C@H]2OC(=O)CC,> 20 µM,>20
6.4 µM,6 µM,6.6 µM,C=C1[C@H]2C[C@@H]3C4N5C[C@]6(C)CCC[C@@]47[C@@H]6[C@@]5(O)C[C@]3([C@@H]1O)[C@H]7[C@H]2OC(c1ccccc1)(c1ccccc1)c1ccccc1,5.2 µM,1.3
> 20 µM,> 20 µM,> 20 µM,CC1[C@H]2C[C@@H]3C4N5C[C@]6(C)CCC[C@@]47[C@@H]6[C@@]5(O)C[C@]3([C@@H]1O)[C@H]7[C@H]2O (stereo not given in full),> 20 µM,>20
> 20 µM,> 20 µM,> 20 µM,C=C1[C@H]2C[C@H]3C4N(Cc5ccccc5)C[C@]5(C)CCC[C@]46[C@H]([C@H]2O)C3(CC(=O)[C@H]56)[C@@H]1O (stereo not given in full),> 20 µM,>20
